Assay [1] deals with Rattus norvegicus. As to the kind of experiment: Antihypertensive effects in conscious, unrestrained, spontaneously hypertensive rats after 30 mg/kg i.p. administration. The class given is functional. Conditions: route intraperitoneal. The essentials:
(§1)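 SHR housed singly with free access to tap water, overnight recovery before testing. Compound suspended in 1% methylcellulose, given once ip at 30 mg/kg or by oral gavage at 100 mg/kg (n = 3); concurrent controls (n = 3) got 1 mL vehicle by same route. MAP recorded continuously 24 h; value is maximum change from concurrent control, mean ± SEM.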

The subject of assay [2] is Rattus norvegicus. Description: Antihypertensive effects in conscious, unrestrained, spontaneously hypertensive rats after 100 mg/kg p.o. administration. The class given is functional. The conditions noted are these: route oral. The method in brief:
as §1

Assay [3] concerns Rattus norvegicus. As to the kind of experiment: Total antihypertensive activity was obtained from the area between compound and control MAP (mean arterial pressure) curves, after (ip) 30 mg/kg administration in spontaneously hypertensive rats (SHR). The class given is functional, Artery. The method in brief: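 SHR dosed once ip at 30 mg/kg in 1% methylcellulose suspension (n = 3), with vehicle-dosed concurrent controls (n = 3). MAP recorded continuously over 24 h; time points 0, 0.25, 0.5, 1, 2, 4, 6, 12, 18 and 24 h used. Value is area between drug and control MAP curves, in mmHg × h.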

Take `CN(C)CC(=O)N1C=CC(c2ccccc2)(c2ccccc2)C=C1.Cl`: the figures for the “Max change in blood pressure” value in the assay with Rattus norvegicus [1] and in the assay on Rattus norvegicus [2] were -29 mmHg and -12 mmHg, respectively. Further, the Antihypertensive activity in the assay with Rattus norvegicus [3] is 362 mmHg·h.
Regarding `CC1(C)C=CN(/C(=N/c2ccccc2)N2CCCC2)C=C1.O=C(O)/C=C\C(=O)O`, the results for the “Max change in blood pressure” value with Rattus norvegicus [1] and in the assay with Rattus norvegicus [2] were 27 mmHg and 19 mmHg, respectively.
Turning to `CN(C)CC(=O)N1C=CC(C)(C)C=C1.O=C(O)/C=C\C(=O)O`, the “Max change in blood pressure” value in the assay on Rattus norvegicus [1] was -52 mmHg; in the assay on Rattus norvegicus [2], -39 mmHg. The Activity in the assay with Rattus norvegicus [3] came to 132 mmHg·h.
On to `CC1(C)C=CN(C(=O)Nc2ccccc2)C=C1`, for which the “Max change in blood pressure” value is -24 mmHg in the assay with Rattus norvegicus [1] and -15 mmHg with Rattus norvegicus [2].
On the same counts, the results for `CN(C)CCN1C=CC(c2ccccc2)(c2ccccc2)C=C1` are -30 mmHg and -14 mmHg.
On the same counts, the results for `COc1ccc(CC(=O)N2C=CC(C)(C)C=C2)cc1OC` are -21 mmHg and 23 mmHg.
On the same counts, the results for `COC(=O)CCCN1C=CC(c2ccc(OC)cc2)(c2ccc(OC)cc2)C=C1` are 11 mmHg and -21 mmHg.
With `COC(=O)CCN1C=CC(C)(C)C=C1`, the “Max change in blood pressure” value in the assay with Rattus norvegicus [1] is given as -71 mmHg; in the assay with Rattus norvegicus [2], -19 mmHg. This molecule returned an Activity with Rattus norvegicus [3] of 1360 mmHg·h.
On the same counts, the results for `COC(=O)CCCN1C=CC(C)(C)C=C1` are -42 mmHg, -45 mmHg and 696 mmHg·h.
As for `CN(C)CCN1C=CC(C)(C)C=C1`, the “Max change in blood pressure” value with Rattus norvegicus [1] is -32 mmHg; in the assay with Rattus norvegicus [2], -10 mmHg. Also, the Antihypertensive activity in the assay with Rattus norvegicus [3] worked out at 281 mmHg·h.
As to `COc1ccc(CCN2C=CC(c3ccccc3)(c3ccccc3)C=C2)cc1OC`, the “Max change in blood pressure” value in the assay on Rattus norvegicus [1] and with Rattus norvegicus [2] was -7 mmHg in each case.
Consider `CNC(=O)N1C=CC(C)(C)C=C1`, for which the “Max change in blood pressure” value with Rattus norvegicus [1] was -34 mmHg; in the assay on Rattus norvegicus [2], -41 mmHg.
As for `COC(=O)CCCCN1C=CC(C)(C)C=C1`, the entries for the “Max change in blood pressure” value in the assay with Rattus norvegicus [1] and with Rattus norvegicus [2] were -58 mmHg and -11 mmHg, respectively. Moreover, the Activity in the assay on Rattus norvegicus [3] came out at 943 mmHg·h.
On to `CNC(=O)N1C=CC(c2ccccc2)(c2ccccc2)C=C1`, for which the “Max change in blood pressure” value in the assay on Rattus norvegicus [1] is 17 mmHg; in the assay with Rattus norvegicus [2], -11 mmHg.
Take `CC1(C)C=CN(C(=O)c2ccccc2)C=C1`: the entries for the “Max change in blood pressure” value in the assay on Rattus norvegicus [1] and with Rattus norvegicus [2] were -21 mmHg and -27 mmHg, respectively. The same molecule showed an Antihypertensive activity with Rattus norvegicus [3] of 210 mmHg·h.
For the molecule `CC1(C)C=CN(C(=O)c2ccc[nH]2)C=C1`, the entries for the “Max change in blood pressure” value in the assay on Rattus norvegicus [1] and in the assay on Rattus norvegicus [2] were 6 mmHg and -7 mmHg, respectively.
On the same counts, the results for `O=C(c1ccccc1)N1C=CC(c2ccccc2)(c2ccccc2)C=C1` are 11 mmHg and 12 mmHg.
Consider `Cc1csc(N2C=CC(C)(C)C=C2)n1`, for which the “Max change in blood pressure” value in the assay on Rattus norvegicus [1] is recorded as 14 mmHg; in the assay on Rattus norvegicus [2], -21 mmHg.
Regarding `CC1(C)C=CN(C(=O)c2cccnc2)C=C1`, the “Max change in blood pressure” value is -19 mmHg in the assay on Rattus norvegicus [1] and -26 mmHg in the assay with Rattus norvegicus [2]. Moreover, the Antihypertensive activity in the assay with Rattus norvegicus [3] came to 291 mmHg·h.
Regarding `CC1(C)C=CN(C(=O)C(c2ccccc2)c2ccccc2)C=C1`, the “Max change in blood pressure” value in the assay on Rattus norvegicus [1] is listed as -9 mmHg; in the assay on Rattus norvegicus [2], -6 mmHg.
With `COC(=O)C1=C(C)NC(C)=C(C(=O)OC)C1c1ccccc1[N+](=O)[O-]` [NIFEDIPINE], the results for the “Max change in blood pressure” value in the assay on Rattus norvegicus [1] and in the assay with Rattus norvegicus [2] were -71 mmHg and -68 mmHg, respectively.

(Values after ChEMBL document CHEMBL1124938, “Antihypertensive dihydropyridines with 1,4,4-trisubstitution” (1990).)
